Data taken from ChEMBL document CHEMBL4196175, “First SAR Study for Overriding NRAS Mutant Driven Acute Myeloid Leukemia” (J Med Chem, 2018).
Calls of active or inactive are those of the source. No cut-off for these calls is given here.

Key:
OCI-AML-3 [1] = assay: Growth inhibition of human OCI-AML3 cells harboring NRAS-Q61L mutant after 72 hrs by celltiter-glo assay; assay type: functional; details: OCI-AML-3, 72 h
OCI-AML-3 [2] = assay: Inhibition of anchorage-independent cell growth in human OCI-AML3 cells harboring NRAS Q61L mutant assessed as reduction in colony number at 0.1 to 1 uM after 14 days by iodonitrotetrazolium chloride staining-based soft agar assay; assay type: functional
How it was run: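 OCI-AML3 cells embedded in 0.7% low-melting agar, incubated 2 weeks with compound at 0.1 or 1 µM; colony number and colony size per well measured by automated image analysis; n = 3 per condition, SD, one-way ANOVA.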

[3] = Metabolic stability in mouse liver microsomes assessed as compound remaining at 1 uM after 30 mins; assay type: ADME, microsome; details: read-out: Stability
CYP1A2 = biological target: T1, CYP1A2 (Homo sapiens, UniProt P05177); assay: Inhibition of CYP1A2 (unknown origin) assessed as activity remaining at 10 uM relative to control; assay type: ADME; details: read-out: Activity
T1 sequence (P05177 whole entry): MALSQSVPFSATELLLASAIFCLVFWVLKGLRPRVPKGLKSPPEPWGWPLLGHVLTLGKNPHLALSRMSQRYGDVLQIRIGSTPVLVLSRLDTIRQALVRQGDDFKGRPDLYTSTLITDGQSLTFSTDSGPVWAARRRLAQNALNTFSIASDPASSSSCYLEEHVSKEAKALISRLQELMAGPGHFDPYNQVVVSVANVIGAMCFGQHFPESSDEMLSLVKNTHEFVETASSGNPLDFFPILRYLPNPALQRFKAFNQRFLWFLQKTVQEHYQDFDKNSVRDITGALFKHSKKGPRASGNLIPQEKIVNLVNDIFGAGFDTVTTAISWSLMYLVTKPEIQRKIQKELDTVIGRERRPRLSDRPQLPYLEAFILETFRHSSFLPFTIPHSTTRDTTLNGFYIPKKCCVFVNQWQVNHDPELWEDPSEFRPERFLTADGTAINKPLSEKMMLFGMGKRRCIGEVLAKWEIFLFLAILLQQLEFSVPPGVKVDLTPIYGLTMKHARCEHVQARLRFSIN

Activated CDC42 kinase 1 [4] = biological target: T2, Activated CDC42 kinase 1 (Homo sapiens, UniProt Q07912); assay: Inhibition of ACK1 in human OCI-AML3 cells harboring NRAS Q61L mutant assessed as reduction in AKT phosphorylation at S473 at 1 uM after 2 hrs by Western blot analysis; assay type: cell-based
How it was run: (§1)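 Ba/F3-NRAS-G12D or OCI-AML3 cells exposed 2 h to compounds (1 µM, or a dose series in OCI-AML3); phospho-p70S6K1, phospho-AKT S473, phospho-JNK and phospho-p38 assessed by western blot, actin as loading control.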
Target sequence in this assay (Q07912 whole entry, looked up): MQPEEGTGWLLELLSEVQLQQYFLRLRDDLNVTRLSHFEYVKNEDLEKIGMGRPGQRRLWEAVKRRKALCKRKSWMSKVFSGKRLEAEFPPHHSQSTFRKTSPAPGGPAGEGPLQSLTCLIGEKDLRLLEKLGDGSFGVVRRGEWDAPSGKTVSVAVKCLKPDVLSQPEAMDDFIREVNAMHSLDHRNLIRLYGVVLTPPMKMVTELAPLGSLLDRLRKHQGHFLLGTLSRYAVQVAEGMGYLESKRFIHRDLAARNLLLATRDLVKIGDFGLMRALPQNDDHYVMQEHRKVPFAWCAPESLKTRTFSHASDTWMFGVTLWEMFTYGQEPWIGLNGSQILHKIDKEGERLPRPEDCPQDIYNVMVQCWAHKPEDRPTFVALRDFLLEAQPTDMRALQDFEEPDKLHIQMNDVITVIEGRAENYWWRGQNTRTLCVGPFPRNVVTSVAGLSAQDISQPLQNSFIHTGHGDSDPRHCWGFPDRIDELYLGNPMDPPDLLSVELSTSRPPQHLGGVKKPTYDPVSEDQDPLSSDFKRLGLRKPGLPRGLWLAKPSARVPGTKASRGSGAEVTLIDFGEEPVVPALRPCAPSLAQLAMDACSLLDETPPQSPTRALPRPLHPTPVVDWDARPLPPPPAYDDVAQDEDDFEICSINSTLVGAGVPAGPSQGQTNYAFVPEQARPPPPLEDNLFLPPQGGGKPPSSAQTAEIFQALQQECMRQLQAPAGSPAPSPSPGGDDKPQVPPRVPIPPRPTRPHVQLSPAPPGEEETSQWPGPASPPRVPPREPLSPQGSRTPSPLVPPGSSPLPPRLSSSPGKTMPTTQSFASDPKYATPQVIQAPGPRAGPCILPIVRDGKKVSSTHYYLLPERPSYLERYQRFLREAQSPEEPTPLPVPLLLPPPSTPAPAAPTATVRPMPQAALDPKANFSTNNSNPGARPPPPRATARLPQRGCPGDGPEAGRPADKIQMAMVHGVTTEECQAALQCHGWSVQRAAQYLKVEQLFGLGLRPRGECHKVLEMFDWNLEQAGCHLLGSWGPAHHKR

[5] = biological target: Activated CDC42 kinase 1 (Mus musculus) (UniProt O54967); assay: Inhibition of ACK1 in mouse BA/F3 cells harboring NRAS-G12D mutant assessed as reduction in P70S6K1 phosphorylation at Thr421/Ser424 at 1 uM after 2 hrs by Western blot analysis; assay type: cell-based; how it was run: as §1
[6] = biological target: T3, Mitogen-activated protein kinase kinase kinase kinase 2 (Homo sapiens) (UniProt Q12851); assay: Inhibition of GCK in human OCI-AML3 cells harboring NRAS Q61L mutant assessed as reduction in p38 phosphorylation at Thr180/Tyr182 at 1 uM after 2 hrs by Western blot analysis; assay type: cell-based; how it was run: as §1
T3 sequence (whole entry): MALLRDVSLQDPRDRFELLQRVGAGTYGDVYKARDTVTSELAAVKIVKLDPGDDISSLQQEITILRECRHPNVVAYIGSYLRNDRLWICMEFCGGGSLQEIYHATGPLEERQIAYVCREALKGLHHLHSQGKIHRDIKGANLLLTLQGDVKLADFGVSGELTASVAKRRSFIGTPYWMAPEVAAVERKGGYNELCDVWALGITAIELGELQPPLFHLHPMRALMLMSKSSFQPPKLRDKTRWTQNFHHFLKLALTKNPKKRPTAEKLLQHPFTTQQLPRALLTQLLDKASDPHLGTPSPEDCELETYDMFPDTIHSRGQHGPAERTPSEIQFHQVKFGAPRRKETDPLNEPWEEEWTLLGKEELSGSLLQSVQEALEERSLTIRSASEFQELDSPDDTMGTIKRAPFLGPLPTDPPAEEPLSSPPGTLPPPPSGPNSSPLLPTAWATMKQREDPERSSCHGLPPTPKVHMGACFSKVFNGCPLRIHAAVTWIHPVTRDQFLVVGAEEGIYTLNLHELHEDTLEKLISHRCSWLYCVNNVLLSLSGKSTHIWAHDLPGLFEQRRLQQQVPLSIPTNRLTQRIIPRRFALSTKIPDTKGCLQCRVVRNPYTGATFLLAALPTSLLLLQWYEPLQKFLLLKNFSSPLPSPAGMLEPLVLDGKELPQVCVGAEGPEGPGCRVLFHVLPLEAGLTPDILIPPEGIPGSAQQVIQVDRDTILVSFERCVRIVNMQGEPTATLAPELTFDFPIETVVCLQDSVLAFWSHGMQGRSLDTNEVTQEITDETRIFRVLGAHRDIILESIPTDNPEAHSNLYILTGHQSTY

Activated CDC42 kinase 1 [7] = biological target: T2, Activated CDC42 kinase 1; assay: Inhibition of ACK1 (unknown origin) by radiometric biochemical kinase assay
Target sequence in this assay (Q07912 whole entry): as the sequence (Q07912 whole entry, looked up) above

[8] = Metabolic stability in rat liver microsomes assessed as compound remaining at 1 uM after 30 mins; assay type: ADME, microsome; details: read-out: Stability
Activated CDC42 kinase 1 [9] = biological target: T2, Activated CDC42 kinase 1; assay: Inhibition of ACK1 in human OCI-AML3 cells harboring NRAS Q61L mutant assessed as reduction in AKT phosphorylation at S473 after 2 hrs by Western blot analysis; assay type: cell-based; how it was run: as §1
Target sequence in this assay (Q07912 whole entry, looked up): as the sequence (Q07912 whole entry, looked up) above

OCI-AML-3 [10] = assay: Induction of apoptosis in human OCI-AML3 cells harboring NRAS Q61L mutant assessed as decrease in bcl2 levels at 1 uM after 24 hrs by Western blot analysis; assay type: functional, cell-based
How it was run: (§2)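 Cells treated 24 h with indicated concentrations (1 µM; 5 µM also used in Ba/F3-NRAS-G12D); cleaved PARP, cleaved caspase 3, bcl-2 and MCL1 detected by western blot with actin as loading control.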

OCI-AML-3 [11] = assay: Induction of apoptosis in human OCI-AML3 cells harboring NRAS Q61L mutant assessed as increase in apoptotic cells at 1 uM after 24 hrs by annexin V/propidium iodide staining based FACS analysis relative to control; assay type: functional
How it was run: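 Apoptosis scored by flow cytometry after FITC-annexin V/propidium iodide dual staining following 24 h exposure, at 1 µM or a range of indicated concentrations; three independent experiments, mean with SD, one-way ANOVA.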

OCI-AML-3 [12] = assay: Induction of apoptosis in human OCI-AML3 cells harboring NRAS Q61L mutant assessed as increase in cleaved caspase-3 levels at 1 uM after 24 hrs by Western blot analysis; assay type: functional, cell-based; how it was run: as §2
[13] = biological target: T3, Mitogen-activated protein kinase kinase kinase kinase 2 (Homo sapiens); assay: Inhibition of GCK in human OCI-AML3 cells harboring NRAS Q61L mutant assessed as reduction in p38 phosphorylation at Thr180/Tyr182 after 2 hrs by Western blot analysis; assay type: cell-based; how it was run: as §1
OCI-AML-3 [14] = assay: Growth inhibition of ACK1/GCK knockdown human OCI-AML3 cells harboring NRAS-Q61L mutant at 0.2 uM after 72 hrs by celltiter-glo assay; assay type: functional, cell-based

Activated CDC42 kinase 1 (Mus musculus), sequence (O54967 whole entry): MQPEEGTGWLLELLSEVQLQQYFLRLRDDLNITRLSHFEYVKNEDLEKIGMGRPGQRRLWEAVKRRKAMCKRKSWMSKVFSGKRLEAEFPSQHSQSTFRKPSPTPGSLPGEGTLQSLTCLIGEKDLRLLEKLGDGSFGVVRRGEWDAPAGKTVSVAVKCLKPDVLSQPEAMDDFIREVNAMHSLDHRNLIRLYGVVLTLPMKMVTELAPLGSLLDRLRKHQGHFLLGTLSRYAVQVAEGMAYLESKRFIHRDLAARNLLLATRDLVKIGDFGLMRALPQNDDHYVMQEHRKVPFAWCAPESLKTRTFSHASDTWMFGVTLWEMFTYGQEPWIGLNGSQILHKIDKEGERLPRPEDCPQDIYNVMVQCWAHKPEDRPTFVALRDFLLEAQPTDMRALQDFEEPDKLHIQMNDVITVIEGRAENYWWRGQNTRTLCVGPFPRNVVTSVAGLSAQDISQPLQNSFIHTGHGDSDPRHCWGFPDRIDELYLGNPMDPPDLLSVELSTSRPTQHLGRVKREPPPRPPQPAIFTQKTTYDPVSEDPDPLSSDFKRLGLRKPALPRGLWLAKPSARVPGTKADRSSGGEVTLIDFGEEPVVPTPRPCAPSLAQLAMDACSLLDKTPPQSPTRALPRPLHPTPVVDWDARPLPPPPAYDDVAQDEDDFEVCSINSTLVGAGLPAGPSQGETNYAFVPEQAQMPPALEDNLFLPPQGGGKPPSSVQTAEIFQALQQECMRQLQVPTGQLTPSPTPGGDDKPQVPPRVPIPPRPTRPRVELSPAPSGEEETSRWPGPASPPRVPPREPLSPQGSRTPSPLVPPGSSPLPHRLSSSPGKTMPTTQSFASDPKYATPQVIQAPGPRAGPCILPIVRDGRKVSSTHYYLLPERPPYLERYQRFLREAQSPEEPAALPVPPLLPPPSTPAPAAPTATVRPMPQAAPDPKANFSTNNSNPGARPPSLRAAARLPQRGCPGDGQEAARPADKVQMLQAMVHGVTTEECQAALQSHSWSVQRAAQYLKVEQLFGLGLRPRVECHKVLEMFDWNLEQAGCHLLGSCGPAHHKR

Row | GI50 (OCI-AML-3 [1]) [µM] | remaining at 0.5 h, 1 µM [3] [%] | activity at 10 µM (CYP1A2) [%] | reduction in AKT S473 phosphorylation (qualitative) (Activated CDC42 kinase 1 [4]) | reduction in P70S6K1 phosphorylation (active/inactive) [5] | inhibition [6] | IC50 (Activated CDC42 kinase 1 [7]) [µM] | remaining at 0.5 h, 1 µM [8] [%] | SMILES | growth inhibition (GI) (OCI-AML-3 [2]) | inhibition (Activated CDC42 kinase 1 [9]) | Activity (OCI-AML-3 [10]) | Activity (OCI-AML-3 [11]) | Activity (OCI-AML-3 [12]) | inhibition [13] | growth inhibition (GI) (OCI-AML-3 [14])
1 | 0.037 | 58.7 | 67.5 | Active | Active | Active | 0.006 | 76.5 | Cc1ccc(Nc2ncc3c(n2)N(C)C(=O)N(c2cc(NC(=O)c4ccc(CN5CCC(N(C)C)C5)c(C(F)(F)F)c4)ccc2C)C3)cn1 (stereo not drawn) | Active | – | – | – | – | – | –
2 | 0.122 | 24.2 | 81.8 | Active | Active | Active | 0.013 | 38.3 | CCN1CCN(C(=O)c2ccc(Nc3ncc4c(n3)N(C)C(=O)N(c3cc(NC(=O)c5cccc(C(F)(F)F)c5)ccc3C)C4)cn2)CC1 | – | – | – | – | – | – | Active
3 | 0.179 | 49.1 | 87.2 | – | – | – | 0.008 | 75.4 | CC(=O)N1CCN(c2ccc(Nc3ncc4c(n3)N(C)C(=O)N(c3cc(NC(=O)c5cccc(C(F)(F)F)c5)ccc3C)C4)cn2)CC1 | Active | Dose-dependent effect | Active | 15 - 30% | Active | Dose-dependent effect | Active
4 | 0.208 | 74.7 | 88.2 | Active | Active | Active | 0.009 | 82.3 | Cc1cc(Nc2ncc3c(n2)N(C)C(=O)N(c2cc(NC(=O)c4cccc(C(F)(F)F)c4)ccc2C)C3)n(C)n1 | – | – | – | – | – | – | Active

Row | SMILES | GI50 (OCI-AML-3 [1]) [µM] | remaining at 0.5 h, 1 µM [3] [%] | activity at 10 µM (CYP1A2) [%] | reduction in AKT S473 phosphorylation (qualitative) (Activated CDC42 kinase 1 [4]) | reduction in P70S6K1 phosphorylation (active/inactive) [5] | inhibition [6] | IC50 (Activated CDC42 kinase 1 [7]) [µM] | remaining at 0.5 h, 1 µM [8] [%] | growth inhibition (GI) (OCI-AML-3 [2]) | inhibition (Activated CDC42 kinase 1 [9]) | Activity (OCI-AML-3 [10]) | Activity (OCI-AML-3 [11]) | Activity (OCI-AML-3 [12]) | inhibition [13] | growth inhibition (GI) (OCI-AML-3 [14])
5 | Cc1ccc(NC(=O)c2cccc(C(F)(F)F)c2)cc1N1Cc2cnc(N)nc2N(C)C1=O | 0.466 | 80 | 89.2 | Active | Active | Active | 0.018 | 81.3 | Active | Dose-dependent effect | Active | 15 - 30% | Active | Dose-dependent effect | –
